Measured values published in ChEMBL document CHEMBL2176966, “Discovery of 6,7-dihydro-5H-pyrrolo[2,3-a]pyrimidines as orally available G protein-coupled receptor 119 agonists” (J Med Chem, 2012).
Converted amounts (≈) assume the structure as drawn. The source made the active and inactive calls. No cut-off for these calls is given here.

How the values were obtained:
[1] = Ratio of drug level brain to plasma in rat at 30 mg/kg; assay type: ADME, organism-based; design: dose 30 mg/kg; conditions: read-out: BPR
[2] = Volume of distribution at steady state in rat at 30 mg/kg; assay type: ADME, organism-based; design: dose 30 mg/kg; conditions: in vivo, read-out: Vdss
[3] = test system: Rattus norvegicus; assay: Dose normalized AUC (0 to 24 hrs) in rat at 30 mg/kg; assay type: ADME, organism-based; design: dose 30 mg/kg; conditions: in vivo
[4] = Clearance in rat at 30 mg/kg; assay type: ADME, organism-based; design: dose 30 mg/kg; conditions: in vivo
[5] = Half life in rat at 30 mg/kg; assay type: ADME, organism-based; design: dose 30 mg/kg; conditions: in vivo
[6] = molecular target: T1, Glucose-dependent insulinotropic receptor (Homo sapiens, UniProt Q8TDV5); assay: Agonist activity at human GPR119 receptor expressed in CHO-K1 cells co-expressing 6CRE-luciferase gene after 5 hrs by luciferase reporter gene assay; assay type: functional, cell-based; conditions: read-out: pEC50 (converted)
T1 sequence (Q8TDV5 whole entry): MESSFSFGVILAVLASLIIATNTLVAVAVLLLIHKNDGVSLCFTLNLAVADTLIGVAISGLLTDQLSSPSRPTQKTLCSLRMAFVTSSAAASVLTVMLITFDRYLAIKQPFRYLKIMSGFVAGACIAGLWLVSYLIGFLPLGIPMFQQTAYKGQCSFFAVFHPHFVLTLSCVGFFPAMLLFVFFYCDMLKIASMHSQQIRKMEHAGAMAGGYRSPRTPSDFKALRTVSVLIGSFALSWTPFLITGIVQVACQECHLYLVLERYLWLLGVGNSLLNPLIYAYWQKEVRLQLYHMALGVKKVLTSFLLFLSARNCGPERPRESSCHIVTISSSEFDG

[7] = test system: Mus musculus; assay: Toxicity in C57BL/6 mouse assessed as effect on food intake at 10 mg/kg, po measured up to 24 hrs; assay type: organism-based; design: dose 10 mg/kg, route oral; conditions: in vivo
How it was run: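 Individually housed male C57BL/6 mice were fasted overnight and given 10 mg/kg. Normal-chow hoppers were weighed and returned. Hopper weights were recorded at 1, 2, 4, 6 and 24 h post-dose and compared with vehicle-treated mice.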

[8] = test system: Rattus norvegicus; assay: Antihyperglycemic activity in Sprague-Dawley rat assessed as reduction of acetaminophen AUC (0 to 2 hrs) at 10 mg/kg, po relative to control; assay type: functional; design: scale not given: the % may be the effect or the level left
How it was run: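 Male Sprague-Dawley rats, fasted overnight, dosed orally at 10 mL/kg in 0.5% HPMC/0.1% Tween80 (vehicle or compound) at −120 min. Pramlintide (15 μg) was given to a positive-control cohort at −15 min. Baseline plasma was taken at time 0, then acetaminophen (65 mg) by gavage. The plasma acetaminophen concentration–time profile was followed for 3 h; AUC 0–2 h was compared with vehicle.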

[9] = test system: Rattus norvegicus; assay: Antihyperglycemic activity in Wistar rat assessed as glucose excursion curve at 10 mg/kg, po by glucose tolerance test; assay type: functional
[10] = test system: Rattus norvegicus; assay: Increase of C-peptide level in Wistar rat at 10 mg/kg, po after 10 to 90 mins; assay type: functional, organism-based; design: dose 10 mg/kg
How it was run: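 Male Wistar rats (300–350 g) with jugular and femoral vein catheters, one week post-surgery, fasted overnight. Randomized to vehicle (n = 19) or oral compound (n = 8). About 90 min after gavage, a hyperglycemic clamp was started: a glucose bolus into the femoral vein, then variable-rate infusion holding glucose at 190–210 mg/dL. Serum C-peptide was measured by RIA, first phase 0–5 min and second phase 10–90 min.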

[11] = test system: Rattus norvegicus; assay: Increase of glucose infusion rate in Wistar rat at 10 mg/kg, po; assay type: functional, organism-based; design: dose 10 mg/kg
How it was run: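 Catheterized male Wistar rats (300–350 g, jugular and femoral lines, one week recovery) were fasted overnight and gavaged with vehicle (n = 19) or compound (n = 8). After ~90 min, an IV glucose bolus over 15–30 s was followed by variable-rate glucose infusion. The infusion was adjusted to clamp plasma glucose at 190–210 mg/dL, and the required infusion rate was recorded. Serum glucose was measured by analyzer.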

[12] = test system: Mus musculus; assay: Increase in glucagon level in GPR119 transgenic wild type mouse at 30 mg/kg, po after 60 mins relative to control; assay type: functional
How it was run: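 Wild-type and GPR119 knockout mice, fasted overnight, were dosed by oral gavage (30 mg/kg, 10 mL/kg, 0.5% HPMC/0.1% Tween80 vehicle). Plasma was obtained from cardiac blood at 60 min in chilled K2-EDTA containing DPP-4 inhibitor and aprotinin, then stored at −80 °C. Hormone levels were compared with vehicle; n = 8–10.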

[13] = test system: Mus musculus; assay: Increase in GLP-1 level in GPR119 knockout mouse at 30 mg/kg, po after 60 mins by electrochemiluminescence assay; assay type: functional, organism-based; design: dose 30 mg/kg
How it was run: (§1)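 Wild-type and GPR119 knockout mice, fasted overnight, received vehicle (0.5% HPMC/0.1% Tween80) or 30 mg/kg by oral gavage at 10 mL/kg. At 60 min, blood was taken by cardiac puncture under isoflurane into chilled K2-EDTA tubes with DPP-4 inhibitor and aprotinin (250 KIU/mL). Plasma was spun at 4 °C and stored at −80 °C. Total GLP-1 was measured by electrochemiluminescence immunoassay; n = 10.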

[14] = test system: Mus musculus; assay: Increase in GIP level in GPR119 knockout mouse at 30 mg/kg, po after 60 mins by ELISA relative to control; assay type: functional, organism-based; design: dose 30 mg/kg
How it was run: (§2)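 Overnight-fasted wild-type or GPR119 knockout mice were given vehicle (0.5% HPMC/0.1% Tween80) or 30 mg/kg orally at 10 mL/kg. Cardiac blood was drawn 60 min post-dose under isoflurane into chilled K2-EDTA with DPP-4 inhibitor and aprotinin (250 KIU/mL). Plasma was prepared at 4 °C and held at −80 °C. Total GIP was measured by ELISA; n = 10.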

[15] = test system: Mus musculus; assay: Increase in GIP level in GPR119 transgenic wild type mouse at 30 mg/kg, po after 60 mins by ELISA relative to control; assay type: functional; how it was run: as §2
[16] = test system: Mus musculus; assay: Increase in GLP-1 level in GPR119 transgenic wild type mouse at 30 mg/kg, po after 60 mins by electrochemiluminescence assay relative to control; assay type: functional; how it was run: as §1
[17] = Induction of GLP1 secretion in mouse GLUTag cells after 2 hrs; assay type: functional, cell-based
How it was run: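 GLUTag cells were grown to 80% confluence on Matrigel-coated plates in DMEM with 2 mM L-glutamine and 10% FBS. They were preincubated 30 min in Krebs-Ringer buffer (10 mM D-glucose, 0.1% BSA, DPP-IV inhibitor). Compound was then added at varying concentrations in the same buffer for 2 h at 37 °C, 5% CO2. Cleared supernatant was assayed for amidated (active) GLP-1 by sandwich electrochemiluminescence immunoassay.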

[18] = Equilibrium solubility of the compound in fasted simulated intestinal fluid; assay type: physicochemical
[19] = Volume of distribution at steady state in mouse at 30 mg/kg; assay type: ADME, organism-based; design: dose 30 mg/kg; conditions: in vivo, read-out: Vdss
[20] = Oral bioavailability in mouse at 30 mg/kg; assay type: ADME, organism-based; conditions: in vivo
[21] = Half life in mouse at 30 mg/kg; assay type: ADME, organism-based; design: dose 30 mg/kg; conditions: in vivo
[22] = Cmax in mouse at 30 mg/kg; assay type: ADME, organism-based; design: dose 30 mg/kg; conditions: in vivo
[23] = species: Rattus norvegicus; assay: Potentiation of 12 mM of glucose-induced insulin secretion in rat islet at 0.3 uM

Kp [1]: 0.7
Vd [2]: 1.5 L/kg
AUC/dose [3]: 2.04 µg·h/mL
clearance [4]: 0.504 L/h/kg
half-life [5]: 8.7 h
EC50 [6]: 0.0501 µM
EC50 [17]: 0.02 µM
solubility thermodynamic [18]: 4 µg/mL (≈ 8.36 µM)
Vd [19]: 0.7 L/kg
bioavailability [20]: 40%
half-life [21]: 2.8 h
Cmax [22]: 8.4 µM
Structure (SMILES): CC(C)OC(=O)N1CCC(Oc2ncnc3c2CCN3c2ccc(S(C)(=O)=O)cc2F)CC1
Activity [7]: Non-toxic
Activity [8]: 27%
Activity [9]: 43%
Activity [10]: Active
Activity [11]: Active
fold change (FC) [12]: 2
Activity [13]: inactive
Activity [14]: inactive
fold change (FC) [15]: 2
fold change (FC) [16]: 4
Activity [23]: Active
